Compounds with a hit are over-represented: about 2% of the library has one in this group of screens.
UHRF1 MBD2 ctr = blocks human UHRF1 binding to methylated DNA. hit rate 0.75% among 370,000. UHRF1 binding to methylated oligo, TR-FRET. inhibition, % at 4.4 µM. Q96T88; in the data active means inhibition above about 21%;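 further: UHRF1 SRA domain binding a hemimethylated CpG hairpin DNA probe; 0% = median of test compound wells and 100% = reference inhibitor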
MBD2 inh = MBD2-methylated oligo binding inhibition | TR-FRET, MBD2 binding to methylated oligonucleotide | inhibition, % at 4.4 µM | hit rate 0.31% among 370,000 | Q9UBB5; in the data active means inhibition above about 13%
ASAP1 inh = blocks human ASAP1-stimulated Arf1 GTP hydrolysis; inhibition, % at 16.5 µM; GDP FP detection; hit rate 0.19% among 360,000; Q9ULH1; in the data active means inhibition above about 25%;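 further: 0% = vehicle with enzyme and substrate and 100% = no enzyme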
Target sequence (Q9ULH1 325-724 limits assumed): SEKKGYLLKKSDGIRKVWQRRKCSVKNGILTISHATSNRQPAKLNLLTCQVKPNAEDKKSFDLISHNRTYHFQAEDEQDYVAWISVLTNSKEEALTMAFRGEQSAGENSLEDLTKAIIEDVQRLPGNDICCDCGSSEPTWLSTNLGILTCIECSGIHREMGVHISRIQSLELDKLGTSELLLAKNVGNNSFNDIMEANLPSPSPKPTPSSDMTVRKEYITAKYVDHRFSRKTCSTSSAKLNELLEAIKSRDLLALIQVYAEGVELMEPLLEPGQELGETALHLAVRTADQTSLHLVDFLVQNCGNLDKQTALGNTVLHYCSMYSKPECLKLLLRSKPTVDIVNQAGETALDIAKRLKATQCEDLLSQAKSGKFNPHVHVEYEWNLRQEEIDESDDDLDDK
ARFGAP1 inh = inhibitors of rat ARFGAP1. AID 651572. hit rate 0.26% among 360,000. inhibition, % at 16.5 µM. Arfgap1-stimulated ARF1 GTP hydrolysis, GDP FP detection. Q62848;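 active means inhibition above a per-plate limit, mean inhibition of low control wells plus 3 SD, cut at about 25% in these data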;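 further: 0% = DMSO wells with enzyme and 100% = wells lacking Arfgap1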
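material = rat Arfgap1 catalytic domain, aa 1-136 | also added = human ARF1(Δ1-17)-GTP substrate | compound dosing = one concentration, 16.5 µM, DMSO 1.26% | times = GTP hydrolysis reaction 2 h at 25 °C | measured by = FP, GDP Alexa 633 tracer displaced from anti-GDP antibody, 620/688 nm | evaluation = percent inhibition of Arfgap1-stimulated GTP hydrolysis | replication = single well per compound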
TCR CD3 inh = human TCR-CD3 binding inhibition. TAMRA-labeled TCR probe fluorescence, biochemical. inhibition, % at 9.4 µM. hit rate 0.37% among 360,000. AID 651800; in the data active means inhibition above about 19%;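 further: recombinant mutant TCR 2C K166C tagged with TAMRA read by polarization; 0% = receptor in buffer alone and 100% = receptor with positive control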
LEDGF integ inh = blocks HIV-1 LEDGF/p75-dependent DNA integration; hit rate 0.64% among 370,000; AID 743269; TR-FRET IN-LEDGF/p75 DNA integration, Eu/Cy5; inhibition, % at 3.7 µM;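 active means inhibition above the screen-wide mean plus 3 SD, cut at about 13% in these data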;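 further: signal is the Cy5 over europium emission ratio at 671 and 618 nm; 0% = plate median of compound wells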
IN multimer up = HIV-1 integrase multimerization activation, counter-screen; activation, % at 7.7 µM; hit rate 17% among 2,000; TR-FRET HIV-1 integrase multimerization, biochemical; shares compounds with LEDGF integ inh; in the data active means activation above about 8.9%
TR-FRET interf = optically interferes with TR-FRET readout in LEDGF counter-screen; shares compounds with LEDGF integ inh; inhibition, % at 7.7 µM; AID 1053135; 2,000 tested, under 10 active; TR-FRET optical interference counterscreen, HIV-1 IN multimerization;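 active means inhibition above the mean over all tested compounds plus 3 SD, which no compound reached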;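 further: 0% = integrase with antibodies and DMSO and 100% = antibodies without integrase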
LEDGF integ conf = LEDGF/p75-dependent HIV-1 integration inhibition, confirmation. hit rate 36% among 2,000. inhibition, % at 3.7 µM. TR-FRET LEDGF/p75-dependent HIV-1 integration, biochemical. shares compounds with LEDGF integ inh; in the data active means inhibition above about 14%
* hit, by the source's call.

CC(O)CNCc1cccc2ccccc12 (stereo not given) was read as UHRF1 MBD2 ctr 18.1, MBD2 inh 6.4, ASAP1 inh -1.9, ARFGAP1 inh -3.6, TCR CD3 inh -2.8 and LEDGF integ inh 5.4.
COc1ccc(CCN2CC(C(=O)N3CCCCCC3)CCC2=O)cc1 (stereo not given) was read as UHRF1 MBD2 ctr -1.7, MBD2 inh -3.7, ASAP1 inh 4.9, ARFGAP1 inh 5.3, TCR CD3 inh 3.3 and LEDGF integ inh -0.5.
CCOC(=O)C1=NS(=O)(=O)NC(C)=C1 was read as UHRF1 MBD2 ctr 0.0, MBD2 inh -6.0, ASAP1 inh -15.6, ARFGAP1 inh -3.1, TCR CD3 inh 3.9, LEDGF integ inh 15.6*, IN multimer up 0.1, TR-FRET interf -0.7 and LEDGF integ conf -0.8.
`Cc1ccc(C(=O)Nc2nc(-c3ccccc3)c(-c3ccccc3)o2)cc1` gave UHRF1 MBD2 ctr 0.9, MBD2 inh -3.8, ASAP1 inh 16.3, ARFGAP1 inh -1.8, TCR CD3 inh -2.2, LEDGF integ inh 20.6*, IN multimer up 0.3, TR-FRET interf -1.5 and LEDGF integ conf 22.5*.
Screening Cc1ccccc1-n1c(=O)cc(N2CCN(Cc3ccccc3)CC2)[nH]c1=O returned UHRF1 MBD2 ctr -1.4, MBD2 inh -8.7, ASAP1 inh 5.9, ARFGAP1 inh -8.6, TCR CD3 inh 4.5, LEDGF integ inh 17.9*, IN multimer up 0.1, TR-FRET interf -0.4 and LEDGF integ conf 1.5.
`COc1cc(NC(=O)c2cc(Cl)ccc2Cl)ccc1-c1cc2ccccc2oc1=O` gave UHRF1 MBD2 ctr -3.8, MBD2 inh -3.7, ASAP1 inh -17.4, ARFGAP1 inh 11.1, TCR CD3 inh 6.8, LEDGF integ inh 34.6*, IN multimer up 1.2, TR-FRET interf -5.8 and LEDGF integ conf -2.6.
`CC1(N=Cc2cc(Cl)ccc2O)COP(=O)(Nc2ccccc2)OC1` (stereo not given) gave UHRF1 MBD2 ctr -2.1, MBD2 inh -5.9, ASAP1 inh -6.0, ARFGAP1 inh -6.4, TCR CD3 inh 8.3 and LEDGF integ inh -2.0.
Cc1ccc(NC(=O)CC2C(=O)N(Cc3ccccc3)C(=S)N2NC(=O)c2ccccc2)c(C)c1 (stereo not given) was read as UHRF1 MBD2 ctr -0.4, MBD2 inh 1.8, ASAP1 inh -13.9, ARFGAP1 inh 4.4, TCR CD3 inh -0.9 and LEDGF integ inh -1.0.
Screening CCc1nnc(NC(=O)c2oc3cc(C)c(C)cc3c2C)s1 returned UHRF1 MBD2 ctr 4.2, MBD2 inh -1.6, ASAP1 inh 13.0, ARFGAP1 inh 4.5, TCR CD3 inh -4.7, LEDGF integ inh 16.0*, IN multimer up 2.9, TR-FRET interf -14.7 and LEDGF integ conf -3.1.
COCCN1C(=O)CN(S(C)(=O)=O)CC1(C)C(=O)NCc1ccccc1 (stereo not given) was read as UHRF1 MBD2 ctr 0.5, MBD2 inh 1.4, ASAP1 inh 6.4, ARFGAP1 inh -5.8, TCR CD3 inh 5.8, LEDGF integ inh 14.3*, IN multimer up 0.2, TR-FRET interf -0.8 and LEDGF integ conf -0.7.
For CC(C)(C)c1ccc(C(=O)NC(=S)N2CCCC2)cc1 the results were UHRF1 MBD2 ctr -3.5, MBD2 inh 2.3, ASAP1 inh -8.2, ARFGAP1 inh 7.3, TCR CD3 inh -2.6 and LEDGF integ inh 2.6.
For CCCCn1c(N)c(N(CCOC)C(=O)c2ccc(NC3CC3)c([N+](=O)[O-])c2)c(=O)[nH]c1=O the results were UHRF1 MBD2 ctr -3.1, MBD2 inh -7.3, ASAP1 inh -4.5, ARFGAP1 inh 1.4, TCR CD3 inh 3.9 and LEDGF integ inh -0.3.
For COc1ccccc1CNC(=O)COC(=O)C1CCN(c2ccc(C(F)(F)F)cn2)CC1 the results were UHRF1 MBD2 ctr 0.6, MBD2 inh -2.3, ASAP1 inh -11.7, ARFGAP1 inh -6.2, TCR CD3 inh 2.6 and LEDGF integ inh 0.0.
